Experimental data published in ChEMBL document CHEMBL3526146, “In vitro and in vivo metabolism and pharmacokinetics of BMS-562086, a potent and orally bioavailable corticotropin-releasing factor-1 receptor antagonist” (Drug Metab Dispos, 2012).

Tests used:
Liver microsome [1] = assay: Detection of compound level in rat liver microsomes treated with 100 uM of BMS-562086 after 1 hr by LC-MS/MS analysis
[2] = Drug metabolism in mouse hepatocytes assessed as DPH-123554 metabolite level at 25 uM after 3 hrs by LC-MS/MS analysis; format: ADME, cell-based, Hepatocyte
Method in brief: (§1)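 Hepatocytes checked for viability by trypan blue exclusion, then diluted in Krebs-Henseleit buffer to 1.0 × 10^6 cells/ml. Incubated in duplicate with 25 µM compound at 37°C for 3 h on an orbital shaker (80 rpm) under 95/5 O2/CO2. Negative control had no cells. Stopped with ice-cold acetonitrile, sonicated, centrifuged; supernatant analysed by LC/MS/MS.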

Hepatocyte [3] = assay: Detection of compound level in human cryopreserved hepatocytes treated with 25 uM of BMS-562086 after 3 hrs by LC-MS/MS analysis; format: ADME, cell-based
Method in brief: (§2)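 Mouse, rat, dog, monkey and human hepatocytes (trypan blue viability checked) at 1.0×10^6 cells/ml in Krebs-Henseleit buffer were incubated with 25 µM compound, in duplicate. Conditions were 37°C, 95/5 O2/CO2, orbital shaking, 3 h. 7-Ethoxycoumarin and 7-hydroxycoumarin (100 µM) served as positive controls, with a cell-free negative control. Reactions were quenched with ice-cold acetonitrile, then sonicated and centrifuged; supernatants were analysed by LC/MS/MS.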

Liver microsome [4] = assay: Drug metabolism in dog liver microsomes at 100 uM after 1 hr in presence of NADPH; format: ADME, Canis lupus familiaris
Method in brief: (§3)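 Liver microsomes (1 mg/ml protein) in 100 mM phosphate buffer with 100 µM test compound. Reaction started by adding NADPH (1 mM), then run at 37°C for 1 h in a shaking water bath, in duplicate. Controls lacked microsomal protein or NADPH; 7-ethoxycoumarin (100 µM) was the positive control. Metabolites identified by LC/MS/MS.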

[5] = Detection of compound level in beagle dog hepatocytes treated with 25 uM of BMS-562086 after 3 hrs by LC-MS/MS analysis; format: ADME, cell-based, Canis lupus familiaris, Hepatocyte
Method in brief: as §2

[6] = Drug metabolism in cynomolgus monkey cryopreserved hepatocytes assessed as DPH-123554 metabolite level at 25 uM after 3 hrs by LC-MS/MS analysis; format: ADME, cell-based, Macaca fascicularis, Hepatocyte
Method in brief: as §2

[7] = Drug metabolism in cynomolgus monkey cryopreserved hepatocytes at 25 uM after 3 hrs by LC-MS/MS analysis; format: ADME, cell-based, Macaca fascicularis, Hepatocyte
Method in brief: as §2

[8] = Detection of compound level in cynomolgus monkey cryopreserved hepatocytes treated with 25 uM of BMS-562086 after 3 hrs by LC-MS/MS analysis; format: ADME, cell-based, Macaca fascicularis, Hepatocyte
Method in brief: as §2

[9] = Drug metabolism in mouse liver microsomes assessed as BMS-572273 metabolite level at 100 uM after 1 hr in presence of NADPH; format: ADME
Method in brief: as §3

Liver microsome [10] = assay: Drug metabolism in dog liver microsomes assessed as DPH-124921 metabolite level at 100 uM after 1 hr in presence of NADPH; format: ADME, Canis lupus familiaris
Method in brief: (§4)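 Mouse, rat, dog, monkey and human liver microsomes (1 mg/ml protein) were incubated with 100 µM compound in 100 mM phosphate buffer. Reactions were started with 1 mM NADPH and run 1 h at 37°C in duplicate. Controls lacked protein or NADPH, plus a 7-ethoxycoumarin (100 µM) positive control. Metabolites were identified by LC/MS/MS.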

Liver microsome [11] = assay: Detection of compound level in beagle dog liver microsomes treated with 100 uM of BMS-562086 after 1 hr by LC-MS/MS analysis
Liver microsome [12] = assay: Drug metabolism in human liver microsomes assessed as BMS-572273 metabolite level at 100 uM after 1 hr in presence of NADPH; format: ADME
Method in brief: as §3

[13] = Drug metabolism in mouse liver microsomes assessed as DPH-124921 metabolite level at 100 uM after 1 hr in presence of NADPH; format: ADME
Method in brief: as §3

[14] = Drug metabolism in mouse hepatocytes at 25 uM after 3 hrs by LC-MS/MS analysis; format: ADME, cell-based, Hepatocyte
Method in brief: as §1

Liver microsome [15] = assay: Drug metabolism in beagle dog liver microsomes assessed as DPH-123554 metabolite level at 100 uM after 1 hr in presence of NADPH; format: ADME, Canis lupus familiaris
Method in brief: as §4

[16] = Drug metabolism in cynomolgus monkey liver microsomes assessed as DPH-123554 metabolite level at 100 uM after 1 hr in presence of NADPH; format: ADME, Macaca fascicularis
Method in brief: as §4

Liver microsome [17] = assay: Drug metabolism in human liver microsomes assessed as DPH-123554 metabolite level at 100 uM after 1 hr in presence of NADPH; format: ADME
Method in brief: as §3

Hepatocyte [18] = assay: Detection of compound level in mouse hepatocytes treated with 25 uM of BMS-562086 after 3 hrs by LC-MS/MS analysis; format: ADME, cell-based
Method in brief: as §2

[19] = Drug metabolism in rat hepatocytes assessed as DPH-123554 metabolite level at 25 uM after 3 hrs by LC-MS/MS analysis; format: ADME, cell-based, Hepatocyte
Method in brief: as §1

[20] = Drug metabolism in mouse liver microsomes at 100 uM after 1 hr in presence of NADPH; format: ADME
Method in brief: as §3

[21] = Drug metabolism in cynomolgus monkey cryopreserved hepatocytes assessed as DPH-124921 metabolite level at 25 uM after 3 hrs by LC-MS/MS analysis; format: ADME, cell-based, Macaca fascicularis, Hepatocyte
Method in brief: as §2

[22] = Drug metabolism in cynomolgus monkey liver microsomes assessed as BMS-572273 metabolite level at 100 uM after 1 hr in presence of NADPH; format: ADME, Macaca fascicularis
Method in brief: as §4

[23] = Detection of compound level in mouse liver microsomes treated with BMS-562086 by LC-MS/MS analysis
[24] = Retention time of the compound by HPLC method; format: physicochemical
Liver microsome [25] = assay: Drug metabolism in rat liver microsomes assessed as DPH-124921 metabolite level at 100 uM after 1 hr in presence of NADPH; format: ADME
Method in brief: as §3

[26] = Drug metabolism in human cryopreserved hepatocytes assessed as DPH-124921 metabolite level at 25 uM after 3 hrs by LC-MS/MS analysis; format: ADME, cell-based, Hepatocyte
Method in brief: as §1

Liver microsome [27] = assay: Drug metabolism in human liver microsomes at 100 uM after 1 hr in presence of NADPH; format: ADME
Method in brief: as §3

[28] = Drug metabolism in cynomolgus monkey cryopreserved hepatocytes assessed as BMS-572273 metabolite level at 25 uM after 3 hrs by LC-MS/MS analysis; format: ADME, cell-based, Macaca fascicularis, Hepatocyte
Method in brief: as §2

[29] = Drug metabolism in mouse hepatocytes assessed as BMS-572273 metabolite level at 25 uM after 3 hrs by LC-MS/MS analysis; format: ADME, cell-based, Hepatocyte
Method in brief: as §1

[30] = Drug metabolism in rat hepatocytes at 25 uM after 3 hrs by LC-MS/MS analysis; format: ADME, cell-based, Hepatocyte
Method in brief: as §1

Liver microsome [31] = assay: Drug metabolism in human liver microsomes assessed as DPH-124921 metabolite level at 100 uM after 1 hr in presence of NADPH; format: ADME
Method in brief: as §3

[32] = Drug metabolism in rat hepatocytes assessed as DPH-124921 metabolite level at 25 uM after 3 hrs by LC-MS/MS analysis; format: ADME, cell-based, Hepatocyte
Method in brief: as §1

[33] = Drug metabolism in mouse hepatocytes assessed as DPH-124921 metabolite level at 25 uM after 3 hrs by LC-MS/MS analysis; format: ADME, cell-based, Hepatocyte
Method in brief: as §1

[34] = Drug metabolism in cynomolgus monkey liver microsomes assessed as DPH-124921 metabolite level at 100 uM after 1 hr in presence of NADPH; format: ADME, Macaca fascicularis
Method in brief: as §4

[35] = Drug metabolism in beagle dog hepatocytes assessed as DPH-123554 metabolite level at 25 uM after 3 hrs by LC-MS/MS analysis; format: ADME, cell-based, Canis lupus familiaris, Hepatocyte
Method in brief: as §2

**Q.** For `COc1ccc(-c2c(C)nn3c(N)nc(C)nc23)c(C)n1`, which Drug metabolism (Liver microsome [1]) is on record?
**A.** metabolite_detected

**Q.** What about the Drug metabolism [2] of the same compound?
**A.** metabolite_detected

**Q.** What about the Drug metabolism (Hepatocyte [3]) of the same compound?
**A.** metabolite_detected

**Q.** What about the Drug metabolism (Liver microsome [4]) of the same compound?
**A.** metabolite_detected

**Q.** What about the Drug metabolism [5] of the same compound?
**A.** metabolite_detected

**Q.** What about the Drug metabolism [6] of the same compound?
**A.** metabolite_detected

**Q.** What about the Drug metabolism [7] of the same compound?
**A.** metabolite_detected

**Q.** What about the Drug metabolism [8] of the same compound?
**A.** metabolite_detected

**Q.** And the Drug metabolism [9]?
**A.** metabolite_detected

**Q.** What about the Drug metabolism (Liver microsome [10]) of the same compound?
**A.** metabolite_detected

**Q.** What about the Drug metabolism (Liver microsome [11]) of the same compound?
**A.** metabolite_detected

**Q.** And the Drug metabolism (Liver microsome [12])?
**A.** metabolite_detected

**Q.** And the Drug metabolism [13]?
**A.** metabolite_detected

**Q.** What about the Drug metabolism [14] of the same compound?
**A.** metabolite_detected

**Q.** What about the Drug metabolism (Liver microsome [15]) of the same compound?
**A.** metabolite_detected

**Q.** What about the Drug metabolism [16] of the same compound?
**A.** metabolite_detected

**Q.** What about the Drug metabolism (Liver microsome [17]) of the same compound?
**A.** metabolite_detected

**Q.** What about the Drug metabolism (Hepatocyte [18]) of the same compound?
**A.** metabolite_detected

**Q.** And the Drug metabolism [19]?
**A.** metabolite_detected

**Q.** And the Drug metabolism [20]?
**A.** metabolite_detected

**Q.** What about the Drug metabolism [21] of the same compound?
**A.** metabolite_detected

**Q.** What about the Drug metabolism [22] of the same compound?
**A.** metabolite_detected

**Q.** And the Drug metabolism [23]?
**A.** metabolite_detected

**Q.** And the Retention_time [24]?
**A.** 28.5 min

**Q.** What about the Drug metabolism (Liver microsome [25]) of the same compound?
**A.** metabolite_detected

**Q.** What about the Drug metabolism [26] of the same compound?
**A.** metabolite_detected

**Q.** What about the Drug metabolism (Liver microsome [27]) of the same compound?
**A.** metabolite_detected

**Q.** What about the Drug metabolism [28] of the same compound?
**A.** metabolite_detected

**Q.** What about the Drug metabolism [29] of the same compound?
**A.** metabolite_detected

**Q.** What about the Drug metabolism [30] of the same compound?
**A.** metabolite_detected

**Q.** And the Drug metabolism (Liver microsome [31])?
**A.** metabolite_detected

**Q.** And the Drug metabolism [32]?
**A.** metabolite_detected

**Q.** And the Drug metabolism [33]?
**A.** metabolite_detected

**Q.** What about the Drug metabolism [34] of the same compound?
**A.** metabolite_detected

**Q.** And the Drug metabolism [35]?
**A.** metabolite_detected

**Q.** With `CC[C@@H](C)Nc1nc(C)nc2c(-c3ccc(O)nc3C)c(C)nn12` as the compound, how does the Drug metabolism (Liver microsome [1]) read?
**A.** metabolite_detected

**Q.** And the Drug metabolism [2]?
**A.** metabolite_detected

**Q.** What about the Drug metabolism (Hepatocyte [3]) of the same compound?
**A.** metabolite_detected

**Q.** And the Drug metabolism (Liver microsome [4])?
**A.** metabolite_detected

**Q.** And the Drug metabolism [5]?
**A.** metabolite_detected

**Q.** What about the Drug metabolism [6] of the same compound?
**A.** metabolite_detected

**Q.** What about the Drug metabolism [7] of the same compound?
**A.** metabolite_detected

**Q.** And the Drug metabolism [8]?
**A.** metabolite_detected

**Q.** And the Drug metabolism [9]?
**A.** metabolite_detected

**Q.** What about the Drug metabolism (Liver microsome [10]) of the same compound?
**A.** metabolite_detected

**Q.** What about the Drug metabolism (Liver microsome [11]) of the same compound?
**A.** metabolite_detected

**Q.** What about the Drug metabolism (Liver microsome [12]) of the same compound?
**A.** metabolite_detected

**Q.** And the Drug metabolism [13]?
**A.** metabolite_detected

**Q.** What about the Drug metabolism [14] of the same compound?
**A.** metabolite_detected

**Q.** What about the Drug metabolism (Liver microsome [15]) of the same compound?
**A.** metabolite_detected

**Q.** And the Drug metabolism [16]?
**A.** metabolite_detected

**Q.** And the Drug metabolism (Liver microsome [17])?
**A.** metabolite_detected

**Q.** What about the Drug metabolism (Hepatocyte [18]) of the same compound?
**A.** metabolite_detected

**Q.** What about the Drug metabolism [19] of the same compound?
**A.** metabolite_detected

**Q.** And the Drug metabolism [20]?
**A.** metabolite_detected

**Q.** And the Drug metabolism [21]?
**A.** metabolite_detected

**Q.** And the Drug metabolism [22]?
**A.** metabolite_detected

**Q.** And the Drug metabolism [23]?
**A.** metabolite_detected

**Q.** And the Retention_time [24]?
**A.** 32.1 min

**Q.** And the Drug metabolism (Liver microsome [25])?
**A.** metabolite_detected

**Q.** And the Drug metabolism [26]?
**A.** metabolite_detected

**Q.** And the Drug metabolism (Liver microsome [27])?
**A.** metabolite_detected

**Q.** What about the Drug metabolism [28] of the same compound?
**A.** metabolite_detected

**Q.** What about the Drug metabolism [29] of the same compound?
**A.** metabolite_detected

**Q.** What about the Drug metabolism [30] of the same compound?
**A.** metabolite_detected

**Q.** What about the Drug metabolism (Liver microsome [31]) of the same compound?
**A.** metabolite_detected

**Q.** What about the Drug metabolism [32] of the same compound?
**A.** metabolite_detected

**Q.** What about the Drug metabolism [33] of the same compound?
**A.** metabolite_detected

**Q.** What about the Drug metabolism [34] of the same compound?
**A.** metabolite_detected

**Q.** What about the Drug metabolism [35] of the same compound?
**A.** metabolite_detected
